According to PMC12780242 (Scientific Reports, 2025):
Like-named read-outs stand apart in the source and are kept apart here.

Tests used:
AGC = conditions: cited from earlier work
CDT1 = CDT1 immunohistochemistry in endoscopic tumor biopsies; type: in vivo, human
Procedure, shortened: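 Endoscopic tumor biopsies from gastric cancer patients, taken at screening and on day 2 after a single lead-in dose of pevonedistat given alone on day 1. Formalin-fixed paraffin-embedded sections stained by immunohistochemistry with a monoclonal anti-CDT1 antibody. Read-out is CDT1-positive cells.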

gastric cancer cells = conditions: preclinical studies; cited from earlier work
[1] = Phase II trials for other cancers; cited from earlier work
[2] = test system: patients with unresectable advanced or recurrent gastric cancer (AGC); experiment: Dose-finding cohort; type: in vivo, human; conditions: in combination with CapeOX
Procedure, shortened: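 Open-label multicenter phase I with standard 3 + 3 escalation. Pevonedistat dose levels were 20, 15 and 10 mg/m2. There was a single-agent lead-in dose on day 1, then a 7-day interval. Each 3-week cycle gave oxaliplatin 130 mg/m2 on day 1, oral capecitabine 1000 mg/m2/day twice daily about 12 h apart for 14 days, and pevonedistat on days 1, 3 and 5. The DLT window ran from the first lead-in dose to day 35 or the start of cycle 2, whichever came first. The RD also weighed adverse events in later cycles.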

[3] = after failure of ≥ 2 chemotherapy regimens, pivotal Phase III trials
[4] = third-line or later treatment of AGC

Row | Molecule | Response rates (AGC; [3]) [%] | Patients experiencing disease progression as their best response (AGC; [4]) | Response rates (AGC; [4]) | Cullin–RING ligase substrates NRF2 and CDT1 in post-treatment tumor biopsies (CDT1; in vivo) | Pevonedistat-NEDD8 adduct in post-treatment tumor biopsies (CDT1; in vivo) | Patients with increased CDT1 expression (CDT1; post-treatment tumor biopsy) [%] | Growth of gastric cancer cells (gastric cancer cells) | RD of pevonedistat combined with chemotherapy [1] | Maximum tolerated dose of pevonedistat [2] [mg/m^2] | Recommended dose (RD) of pevonedistat ([2]; days 1, 3, 5 of a 3-week cycle) [mg/m^2]
1 | Nivolumab | ≤ 10 | more than 50% | around 10% | – | – | – | – | – | – | –
2 | CCc1c2c(nc3ccc(OC(=O)N4CCC(N5CCCCC5)CC4)cc13)-c1cc3c(c(=O)n1C2)COC(=O)[C@]3(O)CC [irinotecan] | – | more than 50% | around 10% | – | – | – | – | – | – | –
3 | trifluridine/tipiracil | ≤ 10 | more than 50% | around 10% | – | – | – | – | – | – | –
4 | NS(=O)(=O)OC[C@@H]1C[C@@H](n2ccc3c(N[C@H]4CCc5ccccc54)ncnc32)C[C@@H]1O [Pevonedistat] | – | – | – | increase | presence | 75 | significantly suppresses the growth | 20–25 mg/m^2 | 15 | 15
